Assay [1] deals with Protein-tyrosine kinase 6 (Homo sapiens) (UniProt Q13882). The assay is described as follows: Inhibition of human recombinant BRK at 40 nM in presence of ATP by radiometric assay relative to control. In a few lines:
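Part of a radiometric in vitro activity panel of 327 recombinant human kinases. Each kinase was tested in duplicate at one inhibitor concentration. Activity remaining was expressed as a percentage of the vehicle control, and percent inhibition was taken as 100 minus that value.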

Assay [2] deals with Epidermal growth factor receptor (Homo sapiens) (UniProt P00533). The experiment in a line: Inhibition of human recombinant EGFR at 40 nM in presence of ATP by radiometric assay relative to control.
The target in assay [3] is T1, Myosin-IIIb (Homo sapiens) (UniProt Q8WXR4).
T1 sequence (whole entry): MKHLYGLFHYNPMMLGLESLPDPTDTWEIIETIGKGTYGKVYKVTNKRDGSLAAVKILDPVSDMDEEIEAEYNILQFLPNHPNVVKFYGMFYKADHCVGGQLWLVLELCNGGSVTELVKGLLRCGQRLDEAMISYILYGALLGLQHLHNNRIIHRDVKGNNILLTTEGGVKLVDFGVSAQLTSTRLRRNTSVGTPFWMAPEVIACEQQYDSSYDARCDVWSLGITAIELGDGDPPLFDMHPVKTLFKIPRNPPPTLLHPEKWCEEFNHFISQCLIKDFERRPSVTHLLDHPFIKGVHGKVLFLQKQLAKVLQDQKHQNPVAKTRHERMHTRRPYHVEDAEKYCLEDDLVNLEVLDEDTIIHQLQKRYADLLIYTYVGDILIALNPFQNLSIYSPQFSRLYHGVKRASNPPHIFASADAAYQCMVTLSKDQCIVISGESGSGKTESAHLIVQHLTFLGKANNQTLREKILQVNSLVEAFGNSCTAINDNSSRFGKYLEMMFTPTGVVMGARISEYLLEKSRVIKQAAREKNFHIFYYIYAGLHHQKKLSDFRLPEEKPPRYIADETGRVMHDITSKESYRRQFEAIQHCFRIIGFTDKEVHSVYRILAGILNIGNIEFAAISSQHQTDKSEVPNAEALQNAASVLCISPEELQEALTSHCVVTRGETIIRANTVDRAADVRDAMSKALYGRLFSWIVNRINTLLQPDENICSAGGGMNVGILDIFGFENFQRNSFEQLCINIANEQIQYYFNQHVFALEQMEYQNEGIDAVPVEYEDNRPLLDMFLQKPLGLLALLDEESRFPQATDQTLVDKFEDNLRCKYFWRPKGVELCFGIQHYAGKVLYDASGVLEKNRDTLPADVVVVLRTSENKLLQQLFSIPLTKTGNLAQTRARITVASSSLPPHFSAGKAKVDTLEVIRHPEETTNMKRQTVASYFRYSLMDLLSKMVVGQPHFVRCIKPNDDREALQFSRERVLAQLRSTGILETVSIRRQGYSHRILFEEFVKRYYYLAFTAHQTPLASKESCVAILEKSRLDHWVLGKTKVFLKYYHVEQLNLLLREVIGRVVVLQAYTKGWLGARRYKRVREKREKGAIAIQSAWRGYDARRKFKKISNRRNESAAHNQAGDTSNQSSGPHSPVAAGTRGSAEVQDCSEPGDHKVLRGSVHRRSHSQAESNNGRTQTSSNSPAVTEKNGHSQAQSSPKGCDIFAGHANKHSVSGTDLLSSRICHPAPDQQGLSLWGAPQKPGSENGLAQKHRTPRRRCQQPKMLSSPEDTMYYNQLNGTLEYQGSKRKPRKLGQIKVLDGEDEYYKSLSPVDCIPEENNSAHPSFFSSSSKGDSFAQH
The assay is described as follows: Inhibition of human recombinant MYO3B at 40 nM in presence of ATP by radiometric assay relative to control.

Assay [4] concerns the target Homeodomain-interacting protein kinase 2 (Homo sapiens) (UniProt Q9H2X6). The experiment in a line: Inhibition of human recombinant HIPK2 at 40 nM related to control ULK1.
Assay [5] concerns the target T2, Serine/threonine-protein kinase 3 (Homo sapiens) (UniProt Q13188).
T2 sequence (whole entry): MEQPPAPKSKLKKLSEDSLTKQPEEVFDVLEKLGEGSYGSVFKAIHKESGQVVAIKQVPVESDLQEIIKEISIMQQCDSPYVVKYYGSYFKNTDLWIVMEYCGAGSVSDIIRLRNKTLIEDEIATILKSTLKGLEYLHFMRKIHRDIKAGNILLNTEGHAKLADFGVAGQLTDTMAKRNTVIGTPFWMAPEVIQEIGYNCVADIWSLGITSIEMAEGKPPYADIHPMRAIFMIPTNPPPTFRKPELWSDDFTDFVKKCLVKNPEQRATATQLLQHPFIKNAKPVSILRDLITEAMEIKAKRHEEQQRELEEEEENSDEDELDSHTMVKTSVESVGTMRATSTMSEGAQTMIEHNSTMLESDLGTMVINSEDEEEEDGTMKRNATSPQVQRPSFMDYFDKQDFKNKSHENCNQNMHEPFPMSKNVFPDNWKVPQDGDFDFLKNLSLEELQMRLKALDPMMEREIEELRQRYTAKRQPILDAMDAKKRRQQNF
The assay is described as follows: Inhibition of human recombinant MST2 at 40 nM related to control ULK1.

Assay [6] addresses T3, NUAK family SNF1-like kinase 1 (Homo sapiens) (UniProt O60285).
T3 sequence (whole entry): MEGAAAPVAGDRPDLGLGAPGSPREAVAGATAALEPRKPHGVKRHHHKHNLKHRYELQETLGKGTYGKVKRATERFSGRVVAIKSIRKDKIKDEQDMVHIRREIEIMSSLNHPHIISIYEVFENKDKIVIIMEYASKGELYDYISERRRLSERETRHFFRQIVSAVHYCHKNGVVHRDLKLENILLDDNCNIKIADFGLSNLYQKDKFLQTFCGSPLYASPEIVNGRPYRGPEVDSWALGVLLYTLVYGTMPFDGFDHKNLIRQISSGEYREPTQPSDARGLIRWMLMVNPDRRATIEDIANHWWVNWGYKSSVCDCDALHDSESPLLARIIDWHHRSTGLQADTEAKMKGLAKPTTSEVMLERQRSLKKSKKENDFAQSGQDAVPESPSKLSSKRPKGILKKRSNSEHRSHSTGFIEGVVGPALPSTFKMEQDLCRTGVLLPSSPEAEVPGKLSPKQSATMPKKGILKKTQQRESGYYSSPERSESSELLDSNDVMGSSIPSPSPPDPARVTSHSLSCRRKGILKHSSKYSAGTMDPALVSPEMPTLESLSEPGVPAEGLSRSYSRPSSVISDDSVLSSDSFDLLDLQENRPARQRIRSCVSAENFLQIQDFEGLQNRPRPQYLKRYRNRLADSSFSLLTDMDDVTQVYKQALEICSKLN
The assay is described as follows: Inhibition of human recombinant NuaK1 at 500 nM in presence of ATP by radiometric assay relative to control.

For the next assay, the species on record is Homo sapiens. The experiment in a line: Inhibition of human recombinant ABL at 500 nM related to control ULK1.
The target in assay [7] is Bone morphogenetic protein receptor type-1B (Homo sapiens) (UniProt O00238). The experiment in a line: Inhibition of human recombinant BMPR1B at 500 nM related to control ULK1.

The structures appear in SMILES notation.

Homeodomain-interacting protein kinase 2 (Homo sapiens), sequence (Q9H2X6 whole entry, looked up): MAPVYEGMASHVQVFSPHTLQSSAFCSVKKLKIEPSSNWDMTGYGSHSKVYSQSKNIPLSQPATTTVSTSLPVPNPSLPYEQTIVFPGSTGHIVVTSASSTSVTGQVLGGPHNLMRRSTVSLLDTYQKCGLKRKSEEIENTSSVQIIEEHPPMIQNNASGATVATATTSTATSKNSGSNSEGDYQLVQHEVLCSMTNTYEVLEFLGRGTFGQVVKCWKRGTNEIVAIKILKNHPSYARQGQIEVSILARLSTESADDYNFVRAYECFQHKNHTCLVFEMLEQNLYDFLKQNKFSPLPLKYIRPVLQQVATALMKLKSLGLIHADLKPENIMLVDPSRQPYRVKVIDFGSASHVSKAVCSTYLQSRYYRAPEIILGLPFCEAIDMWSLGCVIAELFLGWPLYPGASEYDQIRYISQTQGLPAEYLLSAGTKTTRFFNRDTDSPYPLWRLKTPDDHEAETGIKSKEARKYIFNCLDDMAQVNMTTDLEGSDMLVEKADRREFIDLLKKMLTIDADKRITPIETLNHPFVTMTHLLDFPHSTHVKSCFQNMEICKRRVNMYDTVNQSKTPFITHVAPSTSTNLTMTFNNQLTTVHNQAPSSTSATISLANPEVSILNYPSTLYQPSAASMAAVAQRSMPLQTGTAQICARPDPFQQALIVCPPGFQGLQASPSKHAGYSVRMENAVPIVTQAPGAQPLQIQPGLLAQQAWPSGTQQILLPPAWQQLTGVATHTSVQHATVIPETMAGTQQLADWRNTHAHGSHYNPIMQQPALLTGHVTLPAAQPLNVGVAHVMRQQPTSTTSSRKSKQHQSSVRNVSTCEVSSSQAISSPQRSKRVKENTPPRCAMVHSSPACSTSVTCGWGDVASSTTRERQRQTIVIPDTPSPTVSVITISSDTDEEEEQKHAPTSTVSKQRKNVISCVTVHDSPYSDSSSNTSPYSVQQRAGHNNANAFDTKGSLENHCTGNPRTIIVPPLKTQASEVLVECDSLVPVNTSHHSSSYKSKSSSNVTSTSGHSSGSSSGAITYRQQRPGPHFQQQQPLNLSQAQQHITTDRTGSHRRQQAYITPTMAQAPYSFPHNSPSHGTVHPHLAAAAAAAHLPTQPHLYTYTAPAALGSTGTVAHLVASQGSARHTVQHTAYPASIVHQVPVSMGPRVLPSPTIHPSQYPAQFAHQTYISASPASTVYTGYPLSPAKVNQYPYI
Protein-tyrosine kinase 6 (Homo sapiens), sequence (Q13882 whole entry, looked up): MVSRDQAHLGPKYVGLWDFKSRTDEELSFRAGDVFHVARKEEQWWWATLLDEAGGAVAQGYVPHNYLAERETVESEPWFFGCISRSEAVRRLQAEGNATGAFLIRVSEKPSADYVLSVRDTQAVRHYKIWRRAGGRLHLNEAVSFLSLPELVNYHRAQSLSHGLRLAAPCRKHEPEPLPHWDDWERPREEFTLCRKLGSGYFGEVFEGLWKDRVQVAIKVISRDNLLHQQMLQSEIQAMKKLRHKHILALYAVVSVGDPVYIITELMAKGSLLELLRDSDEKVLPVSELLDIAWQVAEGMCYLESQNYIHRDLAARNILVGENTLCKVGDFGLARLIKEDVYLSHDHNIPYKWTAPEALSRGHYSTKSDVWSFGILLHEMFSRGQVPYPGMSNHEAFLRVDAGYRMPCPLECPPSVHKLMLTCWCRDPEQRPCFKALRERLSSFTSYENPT
Bone morphogenetic protein receptor type-1B (Homo sapiens), sequence (O00238 whole entry): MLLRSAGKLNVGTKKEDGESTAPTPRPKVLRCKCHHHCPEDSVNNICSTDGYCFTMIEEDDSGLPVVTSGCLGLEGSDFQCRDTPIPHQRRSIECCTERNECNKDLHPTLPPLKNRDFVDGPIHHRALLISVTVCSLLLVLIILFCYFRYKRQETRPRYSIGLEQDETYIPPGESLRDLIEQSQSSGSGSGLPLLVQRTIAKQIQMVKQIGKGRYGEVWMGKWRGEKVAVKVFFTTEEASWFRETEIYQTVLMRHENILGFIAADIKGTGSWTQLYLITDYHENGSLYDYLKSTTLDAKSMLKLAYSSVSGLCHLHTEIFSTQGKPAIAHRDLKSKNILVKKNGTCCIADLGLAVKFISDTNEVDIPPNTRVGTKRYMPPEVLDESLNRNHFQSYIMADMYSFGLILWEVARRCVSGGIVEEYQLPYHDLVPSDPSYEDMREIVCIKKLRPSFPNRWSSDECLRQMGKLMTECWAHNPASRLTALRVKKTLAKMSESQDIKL
Epidermal growth factor receptor (Homo sapiens), sequence (P00533 whole entry): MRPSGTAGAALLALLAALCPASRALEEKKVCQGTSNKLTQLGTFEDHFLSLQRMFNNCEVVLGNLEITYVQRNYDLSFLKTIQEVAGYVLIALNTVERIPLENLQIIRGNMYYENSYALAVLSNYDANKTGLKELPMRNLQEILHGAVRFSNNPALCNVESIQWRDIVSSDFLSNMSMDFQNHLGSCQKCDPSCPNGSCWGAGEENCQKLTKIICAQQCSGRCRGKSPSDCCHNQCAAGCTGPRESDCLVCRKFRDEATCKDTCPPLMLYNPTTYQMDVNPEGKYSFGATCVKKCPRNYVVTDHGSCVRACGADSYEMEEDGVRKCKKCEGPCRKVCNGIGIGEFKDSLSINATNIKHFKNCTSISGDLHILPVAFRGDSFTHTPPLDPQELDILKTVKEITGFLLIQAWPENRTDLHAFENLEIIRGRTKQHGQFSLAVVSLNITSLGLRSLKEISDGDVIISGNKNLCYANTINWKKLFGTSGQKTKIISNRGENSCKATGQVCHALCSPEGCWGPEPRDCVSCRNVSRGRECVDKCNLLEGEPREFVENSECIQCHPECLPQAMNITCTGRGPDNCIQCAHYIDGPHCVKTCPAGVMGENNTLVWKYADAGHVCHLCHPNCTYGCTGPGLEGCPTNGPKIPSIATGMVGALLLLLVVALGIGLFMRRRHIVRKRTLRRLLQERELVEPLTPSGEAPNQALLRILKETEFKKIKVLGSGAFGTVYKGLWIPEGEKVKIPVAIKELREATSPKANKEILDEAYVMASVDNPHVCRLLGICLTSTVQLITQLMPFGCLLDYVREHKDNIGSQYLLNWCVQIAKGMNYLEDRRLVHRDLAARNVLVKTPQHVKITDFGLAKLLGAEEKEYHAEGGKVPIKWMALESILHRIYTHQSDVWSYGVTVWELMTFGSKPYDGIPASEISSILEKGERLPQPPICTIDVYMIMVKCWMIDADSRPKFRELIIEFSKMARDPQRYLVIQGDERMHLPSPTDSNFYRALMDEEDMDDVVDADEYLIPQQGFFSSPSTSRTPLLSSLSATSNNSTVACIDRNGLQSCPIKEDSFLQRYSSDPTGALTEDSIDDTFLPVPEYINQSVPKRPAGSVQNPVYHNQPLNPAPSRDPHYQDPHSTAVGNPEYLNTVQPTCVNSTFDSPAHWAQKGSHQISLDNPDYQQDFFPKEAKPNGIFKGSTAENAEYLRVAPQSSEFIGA

For `O=C(N[C@@H](C1CC1)C(F)(F)F)c1cc(-c2cnn3cc(-c4ccc(F)cc4)cnc23)cs1`, the inhibition in assay [1], in assay [2] and in assay [3] was 0% each time. Besides, the fold change (FC) in assay [4] and in assay [5] was 0 each time.
As for `CNC(=O)c1ccccc1Oc1nc(Nc2cc(OC)c(OC)c(OC)c2)ncc1Br`, in assay [6], the inhibition turned out to be 71%. The fold change (FC) in the assay filed under Homo sapiens stood at 0.19; in assay [7] it was 0.

For orientation: inhibition means the share of the control response that was lost under treatment.
